Measured values reported in the EternaBench riboswitch data.

Tested on: MS2 coat protein
Test: apparent Kd, MS2 coat protein; higher = weaker binding; RNA-MaP array; FMN 200 µM where present
Outline: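 Green signal from SNAP-549-labelled MS2 coat protein was normalised to red-channel RNA signal and to the median Fmax of control clusters. The protein was titrated from 0.7 or 1.5 nM, doubling to 3 µM, without and then with constant ligand, over designs transcribed by stalled E. coli RNA polymerase on Illumina sequencing-chip clusters, in 100 mM Tris-HCl pH 7.5, 80 mM KCl, 4 mM MgCl2, BSA, DTT, yeast tRNA and Tween-20. The apparent Kd is the median of filtered per-cluster binding-curve fits.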

[1] = designed as: ON switch for flavin mononucleotide, no ligand
[2] = ligand present: flavin mononucleotide, designed as: ON switch for flavin mononucleotide
[3] = designed as: OFF switch for flavin mononucleotide, no ligand
[4] = ligand present: flavin mononucleotide, designed as: OFF switch for flavin mononucleotide

Sequence | apparent Kd [1] | apparent Kd [2] | apparent Kd [3] | apparent Kd [4]
GUAGCAUACCGAGGAUAUUCAGGGCGUGAAUAAACAUGAGGAUCACCCAUGUGGCGAAAGCCUAGGGAGAAGGCGGAAUGCUAC | 25.9 nM | 19.1 nM | – | –
GUAGCAUACCGAGGAUAUUCAUACCGAAAACGGACAUGAGGAUCACCCAUGUGGCGAAAGCCUUGGGAGAAGGCGGAAUGCUAC | 592 nM | 26.2 nM | – | –
GUAGCAUACCGAGGAUAUUCAUACCGGAAACGGACAUGAGGAUCACCCAUGUGGCUAAUGCCUUGGGAGAAGGCGGAAUGCUAC | 568 nM | 21.7 nM | – | –
GUAGCAUACCGAGGAUAUUCAUAGAAUAAAUAAACAUGAGGAUCACCCAUGUGGCGAAAGCCUAGGGAGAAGGCGGAAUGCUAC | 183 nM | 20.3 nM | – | –
GUAGCAUUCCGAGGAUAUUCAGGGCGUGGAUAUACAUGAGGAUCACCCAUGUGGCGGAAGCCUAGGGAGAAGGCGGGCUGCUUC | 27.8 nM | 18.6 nM | – | –
GUAGCAUUCUGAGGAUAUUCAUACCGGUAACGGACAUGAGGAUCACCCAUGUGGCGAAAGCCUUGGGAGAAGGCAGUAUGCUAC | 171 nM | 10 nM | – | –
GUAGCAUUGAGAGGAUAUCCAUACCGGAAACGGACAUGAGGAUCACCCAUGUGGCGAAAGCCGUGGGAGAAGGCUCUAUGCUAC | 8.39 nM | 4.32 nM | – | –
GUAGCUACUAUUAUACAUGAGGAUCACCCAUGUUACAUGGGUAAGGAUAUUGAAGUUAUGAUUAUCAAGAAGGUACUAUGCUAC | 511 nM | 118 nM | – | –
GUAGCUAUCGGAGGAUAUUCAUACCGCAAACGGACAUGAGGAUCACCCAUGUGGCGAAAGCAUUGGGAGAAGGCCGAUAGCUAC | 22.5 nM | 5.68 nM | – | –
GUAGCUAUCGGAGGAUAUUCAUACCGGAAAAGGACAUGAGGAUCACCCAUGUGGCGAAAGCCUUGGGAGAAGGCCGAUAGCUAC | 94.2 nM | 6.77 nM | – | –
GUAGCUAUCGGAGGAUAUUCAUACCGGAAAAGGACAUGAGGAUCACCCAUGUGGUGAAAGCCUUGGGAGAAGGCCGAUAGCUAC | 484 nM | 191 nM | – | –
GUAGCUAUCGGAGGAUAUUCAUACCGGAAACGGACAUGAGGAUCACCCAUGUGGCGAAAGCCUUGGAAGAAGGCCGAUAGCUAC | 4.08 nM | 3.56 nM | – | –
GUAGCUAUCGGAGGAUAUUCAUACCGGAAACGGACAUGAGGAUCACCCAUGUGGCGAAAGCCUUGGGAGAAGGCCGAUAGCUAC | 601 nM | 20.8 nM | – | –
GUAGUUAGUAAAGGAUAUUAGUGUGUGUAAUAUUGAGAAGGUUACAUGAGGAUCACCCAUGUGAUCAAUCACUGUUAAGGUUGC | – | – | 6.6 nM | 6.42 nM
GUAUACGAUGAGGAUAUAUGAUAUCAAAGCAUCAUAGAAGGCAUCACAUGAGGAUCACCCAUGUGAUCUUCUUU | – | – | 18.1 nM | 65.2 nM
GUAUAGGACAGAGGAUAUACGUGCUAGAGAUACUAGCAAAAUUUCCUCACAUGAGGAUCACCCAUGUAGAAGGCUGUCCUAUCG | – | – | 17.1 nM | 498 nM
GUAUCUUAUGAGAAGGCGAUCAUGAAACAUGAUCGAGGAUAUCAUGUAAACAUGAGGAUCACCCAUGUAUGGGUAUUAUGGUAU | 95 nM | 80.2 nM | – | –
GUAUGAGCGAUAGGAUAUACUGAGAUUGAAUGGGUAGAAGGAUCACUUGUGUGGAAGACAUGAGGAUCACCCAUGUUACGGGCC | 20.7 nM | 62.6 nM | – | –
GUAUGAGCGAUAGGAUAUACUGAGAUUGAAUGGGUAGAAGGAUCUCUUGUGGGAAAGACAUGAGGAUCACCCAUGUCACGGACC | 186 nM | 100 nM | – | –
GUAUGCAAGUAGAAGGACGGAUAUUUUGAAAACGUAGGAUAUACAGAAUCAUAUCCACAUGGAUACAUGAGGAUCACCCAUGUA | – | – | 12 nM | 11.8 nM
GUAUUUAGAUAAGGAUAUAAGUCUAUGACAUGAGGAUCACCCAUGUGUGUUUUAGAAGGUAUUUGGGUAAUAUUGUUACAGUAA | 29.6 nM | 21.3 nM | – | –
GUAUUUUUACAGAAGGUGUAUUACAUGAGGAUCACCCAUGUAUUAUGGAAUAAAGUUGUUAUUUACAAGGAUAUGUACUAUUUU | 19.3 nM | 14.8 nM | – | –
GUCAGCACGUGAGGAUAUACAACACUGCUUCGGCAGUGUAUUAAGAUCACAUGAGGAUCACCCAUGUAGAAGGCACGAGCUGAU | – | – | 13.6 nM | 268 nM
GUCAGCUCGUCAGGAUAUACAACACUGCUUCGGCAGUGUAUUAAGAUCACAUGAGGAUCACCCAUGUAGAAGGCACGAGCUGAU | – | – | 7.39 nM | 7.56 nM
GUCAGCUCGUCAGGAUAUACGUCACUGCUUCGGCAGUGUGGUAAGAUCACAUGAGGAUCACCCAUGUAGAAGGGACGAGCUGAG | – | – | 13.3 nM | 296 nM
GUCAGCUCGUGAGGAUAUACAACAAUGCUUCGGCAGUGUAUUAAGAUCACAUGAGGAUCACCCAUGUAGAAGGCACGAGCUGAU | – | – | 7.66 nM | 73.7 nM
GUCAGCUCGUGAGGAUAUACAACACUGCUUCGGCAGUGUAUAAAGAUCACAUGAGGAUCACCCAUGUAGAAGGCACGAGCUGAU | – | – | 15.2 nM | 213 nM

Sequence | apparent Kd [1] | apparent Kd [2] | apparent Kd [3] | apparent Kd [4]
GUCAGCUCGUGAGGAUAUACAACACUGCUUCGGCAGUGUAUUAAGAUCACAUGAGGAUCACCCAUGUAGAAGGCACGAGCUGAA | – | – | 13.7 nM | 245 nM
GUCAGCUCGUGAGGAUAUACAACACUGCUUCGGCAGUGUAUUAAGAUCACAUGAGGAUCACCCAUGUAGAAGGCAGGAGCUGAU | – | – | 15.7 nM | 250 nM
GUCAGCUCGUGAGGAUAUACAACACUGCUUCGGCGGUGUAUUAAGAUCACAUGAGGAUCACCCAUGUAGAAGGCACGAGCUGAU | – | – | 13.1 nM | 249 nM
GUCAGCUCGUGAGGAUAUACAACGCUGCUUCGGCAGUGUAUUAAGAUCACAUGAGGAUCACCCAUGUAGAAGGCACGAGCUGAU | – | – | 15.1 nM | 284 nM
GUCAGCUCGUGAGGAUAUACAUAAUAUCAAGAUCACAUGAGGAUCACCCAUGUAGAAGGCACGAGCUGAUAAGCACGAAAGUGC | – | – | 12.1 nM | 102 nM
GUCAGCUCGUGAGGAUAUACAUCACUGCUUCGGCAGUGUAUUAAGAUAACAUGAGGAUCACCCAUGUAGAAGGCACGAGCUGAU | – | – | 17 nM | 28.5 nM
GUCAGCUCGUGAGGAUAUACAUGUGCUGGAAACAGCACUAAAGUUUUCACAUGAGGAUCACCCAUGUAGAAGGCACGAGCUGAU | – | – | 15.8 nM | 35.2 nM
GUCAGCUCGUGAGGAUAUACAUGUGCUGGAAACAGCACUAUUAAAUUCACAUGAGGAUCACCCAUGUAGAAGGCACGAGCUGAU | – | – | 15.4 nM | 19.1 nM
GUCAGCUCGUGAGGAUAUGCAUCACUGCUUCGGCAGUGUAUUAAGAUCACAUGAGGAUCACCCAUGUAGAAGGCACGAGCUGAU | – | – | 7.3 nM | 41.7 nM
GUCAGUGUGGUAGGAUAUCGAAACGGUCAGUUACGAGAAGGGCUACAUGAGGAUCACCCAUGUAUCCAAGAUCGGCUUACAGCA | – | – | 5.87 nM | 5.92 nM
GUCAUCGUAUGAGGAUAUGGCACCGAAACGGUGCCAGAAGGCAUGUCAAUAGACAUGAGGAUCACCCAUGUGUUAUCGAUGGCA | 116 nM | 13.2 nM | – | –
GUCCUCAUGACAUGAGGAUCACCCAUGUAUUAUUUGUUAACUGAGGAUAUACUCUUAAUUUUUAUGUAGAAGGCAGAUUCGGUC | – | – | 35.6 nM | 39.9 nM
GUCCUCUUGACAUGAGGAUCACCCAUGUAUUAUUUGUUAACUGAGGAUAUACUCUUAUUUUUUAUGUAGAAGGCAGAUUUGUUC | – | – | 40.9 nM | 52.5 nM
GUCCUUUCUGAGGAUAUUAUCCUUUCCGAUUGAUAAGAAGGCAGUACAUGAGGAUCACCCAUGUGGGUUGUCUG | – | – | 29.8 nM | 38.3 nM
GUCGGAAACGACAAAAGUACCCGAGCAGAAGGCAUGUCAUAAGACAUGAGGAUCACCCAUGUGCAUGAGGAUAUGCUCGGGUAC | 5.83 nM | 5.28 nM | – | –
GUCGGAAACGACAAAAGUACCCGAGCAGAAGGGUGAAAACAUGAGGAUCACCCAUGUAAAUAAUCACAGGAUAUGCUCGGGUAC | 6.09 nM | 4.43 nM | – | –
GUCGGAAACGACAAAAGUAGCAUAGGAGAAGGCAUGUCAUAAGACAUGAGGAUCACCCAUGUUCGUGAGGAUAUCCUAUGCUAC | 37.3 nM | 13.2 nM | – | –
GUCGUACAUGAGGAUCACCCAUGUGAGGAUAUGAGUGACUCAGUGAAAACUGAGUCACUCAGAAGGCGCAUGAU | – | – | 84.5 nM | 384 nM
GUCGUUGUCUGGUCGAGGAUAGGGCAGGAUAUACAUGAGGAUCACCCAUGUGAAGCGCGAAGGAGGUAGAAGGGCCCACGUCAU | – | – | 14.7 nM | 14.8 nM
GUCUCGAUGUAAGGAUAUGCAGUGGAAUACACUGCAGAAGGUACAUGAGGAUCACCCAUGUAACUCUAAUAAUAAUAACGAGAC | – | – | 12 nM | 19.2 nM
GUCUCGUCAGGAUAUGACGCUACAUUUUGUUUUUAGAAGAGUCAGAAGGGACAUGAGGAUCACCCAUGUGAUUC | – | – | 329 nM | 402 nM
GUCUGGCUAGGAUAUACAGAAUCCACGAGUCGGUUGCCCUGACAUGAGGAUCACCCAUGUAGAAGGAGCGAGAA | – | – | 17.9 nM | 24.3 nM
GUCUGUUACGAGAAGGACAAUUGGAUGCAGGCUGUAGGAUAUCGAGGCAGACAUGAGGAUCACCCAUGUAGGCUUACGAUGGGU | – | – | 11.7 nM | 19.1 nM
GUGAAGAAUUAAGGAUAUUGAAUACAUAUGUUUAACAUGAGGAUCACCCAUGUGGGUUGCGGUAUCGAGAAGGUAAAUUACUGG | 111 nM | 126 nM | – | –
GUGACACAUGAGGAUCACCCAUGUGAGGAUAUGAUACUAUGUACUUCGGUACAUAGUAUCAGAAGGCACAGUGA | – | – | 50.2 nM | 119 nM
GUGACCCAUUAACAGUUACCACAUGAGGAUCACCCAUGUGCGAAGGAUAUAGACUGCUAUGCGUGCUAGAAGGUCGCGCGUGGC | – | – | 6.32 nM | 6.63 nM
GUGACGAAUGUAGGAUAUGCUGAGGAAUACUCAGCAGAAGGACAUGAGGAUCACCCAUGUCAUCCUUAUAAUAAAUAUCGUCAC | – | – | 13.4 nM | 17.7 nM
